ChEMBL document CHEMBL1138564, “Microwave-induced synthesis and anti-microbial activities of 7,10,11,12-tetrahydrobenzo[c]acridin-8(9H)-one derivatives” (2009)
In brackets after ≈: the same amount, converted by molar mass. Activity calls are given as the source filed them. The rule behind the calls is not given here.

Columns and labels:
[1] = test system: Klebsiella aerogenes; experiment: Antimicrobial activity against Klebsiella aerogenes NCIM 2239 at 500 ug/disk after 24 hrs by disk diffusion method; type: functional
Summary of the method: (§1)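 Disc diffusion on Mueller–Hinton agar. 100 µl of bacterial suspension at 10⁸ CFU/ml is spread on the plate. Discs carry test compounds at two loadings, dissolved in DMSO; DMSO alone serves as negative control. Ofloxacin disc is the positive reference. Plates are incubated at 37 °C for 24 h, and the inhibition zone diameter is measured.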

[2] = test system: Trichoderma viride; experiment: Antimicrobial activity against Trichoderma viride NCIM 1195 at 500 ug/disk after 72 hrs by disk diffusion method; type: functional; conditions: NCIM 1195, 72 h, read-out: DIZ
Summary of the method: (§2)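 Fungal disc diffusion. 100 µl of suspension at 10⁶ CFU/ml was spread on Sabouraud's dextrose agar. Discs carrying test compound in DMSO were applied, with a DMSO-only disc as negative control. Plates were incubated at 27 °C for 72 h, and the zone of inhibition diameter was measured.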

[3] = test system: Aspergillus fumigatus; experiment: Antimicrobial activity against Aspergillus fumigatus NCIM 902 after 72 hrs by serial dilution method; type: functional; conditions: NCIM 902, 72 h
Summary of the method: (§3)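 MIC by broth dilution in Sabouraud's dextrose broth, only for fungi sensitive in disc diffusion. Two-fold serial dilutions of compounds are made in 1 ml broth per tube, range 3.9 to 1000. Inoculated tubes are incubated at 27 °C for 72 h.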

[4] = test system: Bacillus subtilis; experiment: Antimicrobial activity against Bacillus subtilis NCIM 2063 after 24 hrs by serial dilution method; type: functional; conditions: NCIM 2063, 24 h
Summary of the method: (§4)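 Broth dilution MIC in nutrient broth, run only for organisms found sensitive in disc diffusion. Compounds are two-fold serially diluted in 1 ml sterile broth per tube, spanning 3.9 to 1000. Inoculated tubes are incubated at 37 °C for 24 h.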

[5] = test system: Aspergillus parasiticus; experiment: Antimicrobial activity against Aspergillus parasiticus NCIM 904 at 500 ug/disk after 72 hrs by disk diffusion method; type: functional; conditions: NCIM 904, 72 h, read-out: DIZ
Summary of the method: (§5)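 Disc diffusion on Sabouraud's dextrose agar. 100 µl of fungal suspension at 10⁶ CFU/ml is spread on the plate. Discs carry test compounds at two loadings in DMSO; DMSO alone is the negative control. Clotrimazole disc is the positive reference. Plates are incubated at 27 °C for 72 h, and the zone of inhibition diameter is measured.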

[6] = test system: Trichoderma viride; experiment: Antimicrobial activity against Trichoderma viride NCIM 1195 after 72 hrs by serial dilution method; type: functional; conditions: NCIM 1195, 72 h
Summary of the method: (§6)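 MIC by broth dilution in Sabouraud's dextrose broth, run only on fungi found sensitive in the disc assay. Twofold serial dilutions were made in 1 ml broth per tube, covering 3.9 to 1000. Inoculated tubes were incubated at 27 °C for 72 h.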

[7] = test system: Bacillus cereus; experiment: Antimicrobial activity against Bacillus cereus NCIM 2155 at 1000 ug/disk after 24 hrs by disk diffusion method; type: functional; conditions: NCIM 2155, 24 h, read-out: DIZ; summary of the method: as §1
[8] = test system: Aliivibrio fischeri; experiment: Antimicrobial activity against Vibrio fischeri NCIM 2154 at 1000 ug/disk after 24 hrs by disk diffusion method; type: functional
Summary of the method: (§7)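 Disc diffusion. 100 µl of bacterial suspension at 10⁸ CFU/ml was spread on Mueller–Hinton agar. Discs loaded with test compound dissolved in DMSO were placed on the lawn, with a DMSO-only disc as negative control. Plates were incubated at 37 °C for 24 h, and the inhibition zone diameter was measured.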

[9] = test system: Klebsiella aerogenes; experiment: Antimicrobial activity against Klebsiella aerogenes NCIM 2239 at 1000 ug/disk after 24 hrs by disk diffusion method; type: functional; summary of the method: as §1
[10] = test system: Aspergillus flavus; experiment: Antimicrobial activity against Aspergillus flavus NCIM 902 after 72 hrs by serial dilution method; type: functional; conditions: NCIM 535, 72 h, in the assay text read “NCIM 535” for “NCIM 902”; summary of the method: as §3
[11] = test system: Pseudomonas aeruginosa; experiment: Antimicrobial activity against Pseudomonas aeruginosa NCIM 2200 at 1000 ug/disk after 24 hrs by disk diffusion method; type: functional; summary of the method: as §1
[12] = test system: Staphylococcus; experiment: Antimicrobial activity against Staphylococcus albus NCIM 2178 at 500 ug/disk after 24 hrs by disk diffusion method; type: functional; summary of the method: as §7
[13] = test system: Escherichia coli; experiment: Antimicrobial activity against Escherichia coli NCIM 2065 at 1000 ug/disk after 24 hrs by disk diffusion method; type: functional; conditions: NCIM 2065, 24 h, read-out: DIZ; summary of the method: as §1
[14] = test system: Penicillium chrysogenum; experiment: Antimicrobial activity against Penicillium chrysogenum NCIM 707 at 1000 ug/disk after 72 hrs by disk diffusion method; type: functional; summary of the method: as §5
[15] = test system: Aspergillus parasiticus; experiment: Antimicrobial activity against Aspergillus parasiticus NCIM 904 at 1000 ug/disk after 72 hrs by disk diffusion method; type: functional; conditions: NCIM 904, 72 h, read-out: DIZ; summary of the method: as §5
[16] = test system: Escherichia coli; experiment: Antimicrobial activity against Escherichia coli NCIM 2065 at 500 ug/disk after 24 hrs by disk diffusion method; type: functional; conditions: NCIM 2065, 24 h, read-out: DIZ; summary of the method: as §1
[17] = test system: Aspergillus parasiticus; experiment: Antimicrobial activity against Aspergillus parasiticus NCIM 904 after 72 hrs by serial dilution method; type: functional; conditions: NCIM 904, 72 h; summary of the method: as §3
[18] = test system: Aspergillus niger; experiment: Antimicrobial activity against Aspergillus niger NCIM 1196 at 500 ug/disk after 72 hrs by disk diffusion method
[19] = test system: Bacillus cereus; experiment: Antimicrobial activity against Bacillus cereus NCIM 2155 at 500 ug/disk after 24 hrs by disk diffusion method; type: functional; conditions: NCIM 2155, 24 h, read-out: DIZ; summary of the method: as §1
[20] = test system: Aspergillus flavus; experiment: Antimicrobial activity against Aspergillus flavus NCIM 902 at 1000 ug/disk after 72 hrs by disk diffusion method; type: functional; conditions: NCIM 902, 72 h, read-out: DIZ; summary of the method: as §5
[21] = test system: Trichoderma viride; experiment: Antimicrobial activity against Trichoderma viride NCIM 1195 at 1000 ug/disk after 72 hrs by disk diffusion method; type: functional; conditions: NCIM 1195, 72 h, read-out: DIZ; summary of the method: as §2
[22] = test system: Penicillium chrysogenum; experiment: Antimicrobial activity against Penicillium chrysogenum NCIM 707 at 500 ug/disk after 72 hrs by disk diffusion method; type: functional; summary of the method: as §5
[23] = test system: Aspergillus fumigatus; experiment: Antimicrobial activity against Aspergillus fumigatus NCIM 902 at 1000 ug/disk after 72 hrs by disk diffusion method; type: functional; conditions: NCIM 902, 72 h, read-out: DIZ; summary of the method: as §5
[24] = test system: Proteus vulgaris; experiment: Antimicrobial activity against Proteus vulgaris NCIM 2027 at 500 ug/disk after 24 hrs by disk diffusion method; type: functional; summary of the method: as §1
[25] = test system: Lipomyces lipofer; experiment: Antimicrobial activity against Lipomyces lipofer NCIM 3252 at 500 ug/disk after 72 hrs by disk diffusion method; type: functional; summary of the method: as §5
[26] = test system: Bacillus subtilis; experiment: Antimicrobial activity against Bacillus subtilis NCIM 2063 at 500 ug/disk after 24 hrs by disk diffusion method; type: functional; conditions: NCIM 2063, 24 h, read-out: DIZ; summary of the method: as §1
[27] = test system: Staphylococcus; experiment: Antimicrobial activity against Staphylococcus albus NCIM 2178 at 1000 ug/disk after 24 hrs by disk diffusion method; type: functional; summary of the method: as §7
[28] = test system: Rhodotorula mucilaginosa; experiment: Antimicrobial activity against Rhodotorula rubra NCIM 3174 at 1000 ug/disk after 72 hrs by disk diffusion method; type: functional; conditions: NCIM 3174, 72 h, read-out: DIZ; summary of the method: as §2
[29] = test system: Rhodotorula mucilaginosa; experiment: Antimicrobial activity against Rhodotorula rubra NCIM 3174 at 500 ug/disk after 72 hrs by disk diffusion method; type: functional; conditions: NCIM 3174, 72 h, read-out: DIZ; summary of the method: as §2
[30] = test system: Salmonella typhimurium; experiment: Antimicrobial activity against Salmonella Typhimurium NCIM 2501 at 1000 ug/disk after 24 hrs by disk diffusion method; type: functional; conditions: Salmonella enterica subsp. enterica serovar Typhimurium; summary of the method: as §7
[31] = test system: Aspergillus flavus; experiment: Antimicrobial activity against Aspergillus flavus NCIM 902 at 500 ug/disk after 72 hrs by disk diffusion method; type: functional; conditions: NCIM 902, 72 h, read-out: DIZ; summary of the method: as §5
[32] = test system: Aliivibrio fischeri; experiment: Antimicrobial activity against Vibrio fischeri NCIM 2154 at 500 ug/disk after 24 hrs by disk diffusion method; type: functional; summary of the method: as §7
[33] = test system: Rhodotorula mucilaginosa; experiment: Antimicrobial activity against Rhodotorula rubra NCIM 3174 after 72 hrs by serial dilution method; type: functional; conditions: NCIM 3174, 72 h; summary of the method: as §6
[34] = test system: Salmonella typhimurium; experiment: Antimicrobial activity against Salmonella Typhimurium NCIM 2501 at 500 ug/disk after 24 hrs by disk diffusion method; type: functional; conditions: Salmonella enterica subsp. enterica serovar Typhimurium; summary of the method: as §7
[35] = test system: Aspergillus fumigatus; experiment: Antimicrobial activity against Aspergillus fumigatus NCIM 902 at 500 ug/disk after 72 hrs by disk diffusion method; type: functional; summary of the method: as §5
[36] = test system: Rhodococcus corynebacterioides; experiment: Antimicrobial activity against Corynebacterium rubrum NCIM 2252 at 1000 ug/disk after 24 hrs by disk diffusion method; type: functional; conditions: Rhodococcoides corynebacterioides; summary of the method: as §1
[37] = test system: Escherichia coli; experiment: Antimicrobial activity against Escherichia coli NCIM 2065 after 24 hrs by serial dilution method; type: functional; conditions: NCIM 2065, 24 h; summary of the method: as §4
[38] = test system: Proteus vulgaris; experiment: Antimicrobial activity against Proteus vulgaris NCIM 2027 at 1000 ug/disk after 24 hrs by disk diffusion method; type: functional; summary of the method: as §1
[39] = test system: Lipomyces lipofer; experiment: Antimicrobial activity against Lipomyces lipofer NCIM 3252 at 1000 ug/disk after 72 hrs by disk diffusion method; type: functional; summary of the method: as §5
[40] = test system: Bacillus cereus; experiment: Antimicrobial activity against Bacillus cereus NCIM 2155 after 24 hrs by serial dilution method; type: functional; conditions: NCIM 2155, 24 h; summary of the method: as §4
[41] = test system: Aspergillus niger; experiment: Antimicrobial activity against Aspergillus niger NCIM 1196 at 1000 ug/disk after 72 hrs by disk diffusion method
[42] = test system: Bacillus subtilis; experiment: Antimicrobial activity against Bacillus subtilis NCIM 2063 at 1000 ug/disk after 24 hrs by disk diffusion method; type: functional; conditions: NCIM 2063, 24 h, read-out: DIZ; summary of the method: as §1
[43] = test system: Pseudomonas aeruginosa; experiment: Antimicrobial activity against Pseudomonas aeruginosa NCIM 2200 at 500 ug/disk after 24 hrs by disk diffusion method; type: functional; summary of the method: as §7
[44] = test system: Rhodococcus corynebacterioides; experiment: Antimicrobial activity against Corynebacterium rubrum NCIM 2252 at 500 ug/disk after 24 hrs by disk diffusion method; type: functional; conditions: Rhodococcoides corynebacterioides; summary of the method: as §1

O=C1CCCC2=C1C(c1ccccc1)c1ccc3ccccc3c1N2 (centres undefined)
diameter of the inhibition zone (DIZ) [1]: inactive | zone of inhibition at 500 µg/disc [2]: 11 mm | MIC [3]: 62.5 µg/mL (≈ 192 µM) | MIC [4]: 62.5 µg/mL (≈ 192 µM) | zone of inhibition at 500 µg/disc [5]: 7 mm | MIC [6]: 31.2 µg/mL (≈ 95.9 µM) | zone of inhibition at 1000 µg/disc [7]: 9 mm | diameter of the inhibition zone (DIZ) [8]: inactive | diameter of the inhibition zone (DIZ) [9]: inactive | MIC [10]: 62.5 µg/mL (≈ 192 µM) | diameter of the inhibition zone (DIZ) [11]: inactive | diameter of the inhibition zone (DIZ) [12]: inactive | zone of inhibition at 1000 µg/disc [13]: 9 mm | diameter of the inhibition zone (DIZ) [14]: inactive | zone of inhibition at 1000 µg/disc [15]: 9 mm | zone of inhibition at 500 µg/disc [16]: 8 mm | MIC [17]: 62.5 µg/mL (≈ 192 µM) | diameter of the inhibition zone (DIZ) [18]: inactive | zone of inhibition at 500 µg/disc [19]: 8 mm | zone of inhibition at 1000 µg/disc [20]: 10 mm | zone of inhibition at 1000 µg/disc [21]: 12 mm | diameter of the inhibition zone (DIZ) [22]: inactive | zone of inhibition at 1000 µg/disc [23]: 11 mm | diameter of the inhibition zone (DIZ) [24]: inactive | diameter of the inhibition zone (DIZ) [25]: inactive | zone of inhibition at 500 µg/disc [26]: 8 mm | diameter of the inhibition zone (DIZ) [27]: inactive | zone of inhibition at 1000 µg/disc [28]: 12 mm | zone of inhibition at 500 µg/disc [29]: 8 mm | diameter of the inhibition zone (DIZ) [30]: inactive | zone of inhibition at 500 µg/disc [31]: 9 mm | diameter of the inhibition zone (DIZ) [32]: inactive | MIC [33]: 31.2 µg/mL (≈ 95.9 µM) | diameter of the inhibition zone (DIZ) [34]: inactive | diameter of the inhibition zone (DIZ) [35]: inactive | diameter of the inhibition zone (DIZ) [36]: inactive | MIC [37]: 125 µg/mL (≈ 384 µM) | diameter of the inhibition zone (DIZ) [38]: inactive | diameter of the inhibition zone (DIZ) [39]: inactive | MIC [40]: 125 µg/mL (≈ 384 µM) | diameter of the inhibition zone (DIZ) [41]: inactive | zone of inhibition at 1000 µg/disc [42]: 10 mm | diameter of the inhibition zone (DIZ) [43]: inactive | diameter of the inhibition zone (DIZ) [44]: inactive
